Assay results from ChEMBL document CHEMBL3243960.
The source made the active and inactive calls. The calls are words filed in the database; no cut-off is given here.

Legend:
[1] = biological target: T1, Asparagine synthetase [glutamine-hydrolyzing] (Mus musculus) (UniProt Q61024); assay: Inhibition of asparagine synthetase in mouse L5178Y/AR cells at 10 mM; format: cell-based
T1 sequence (whole entry): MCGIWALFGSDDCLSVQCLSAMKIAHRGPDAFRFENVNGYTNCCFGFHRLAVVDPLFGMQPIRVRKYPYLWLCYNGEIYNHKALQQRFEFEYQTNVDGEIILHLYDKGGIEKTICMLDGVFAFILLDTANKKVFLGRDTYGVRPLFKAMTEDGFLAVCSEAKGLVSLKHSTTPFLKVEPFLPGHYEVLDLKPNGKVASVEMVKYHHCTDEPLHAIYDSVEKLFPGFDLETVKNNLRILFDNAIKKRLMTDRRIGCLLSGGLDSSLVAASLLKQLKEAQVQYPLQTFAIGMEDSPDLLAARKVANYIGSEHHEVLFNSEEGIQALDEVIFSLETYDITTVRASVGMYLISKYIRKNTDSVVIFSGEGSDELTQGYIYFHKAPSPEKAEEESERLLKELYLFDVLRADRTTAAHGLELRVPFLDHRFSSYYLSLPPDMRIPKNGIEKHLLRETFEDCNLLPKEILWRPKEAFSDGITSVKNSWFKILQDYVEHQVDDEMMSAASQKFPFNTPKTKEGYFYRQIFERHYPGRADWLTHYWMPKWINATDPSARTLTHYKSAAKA

[2] = biological target: T2, Asparagine synthetase [glutamine-hydrolyzing] (Rattus norvegicus) (UniProt P49088); assay: Inhibition of asparagine synthetase isolated from rat bearing Novikoff hepatoma cells using [14C]-L-aspartic acid as substrate at 2 mM incubated 15 mins prior to substrate addition measured after 30 mins
T2 sequence (whole entry): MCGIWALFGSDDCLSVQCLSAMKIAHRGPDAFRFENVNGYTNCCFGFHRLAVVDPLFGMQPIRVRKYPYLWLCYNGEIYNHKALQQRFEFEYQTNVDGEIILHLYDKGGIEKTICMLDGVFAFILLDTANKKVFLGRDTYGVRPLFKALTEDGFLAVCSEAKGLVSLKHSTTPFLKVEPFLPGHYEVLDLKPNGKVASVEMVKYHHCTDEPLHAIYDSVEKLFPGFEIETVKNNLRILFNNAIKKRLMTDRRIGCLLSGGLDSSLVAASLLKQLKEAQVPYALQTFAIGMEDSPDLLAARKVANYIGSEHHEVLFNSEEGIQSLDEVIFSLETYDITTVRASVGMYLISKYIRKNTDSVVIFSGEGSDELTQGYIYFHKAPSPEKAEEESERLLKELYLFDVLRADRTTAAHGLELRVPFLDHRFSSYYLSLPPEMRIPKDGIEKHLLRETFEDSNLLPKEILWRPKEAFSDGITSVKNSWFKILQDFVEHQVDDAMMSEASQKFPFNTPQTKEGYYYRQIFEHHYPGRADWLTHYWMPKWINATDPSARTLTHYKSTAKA
Method in brief: (§1)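 ASase partially purified from excised rat Novikoff hepatoma (specific activity 0.51 μmol asparagine/mg protein/30 min). Enzyme and inhibitor were preincubated with 100 μmol Tris at pH 8.0 for 15 min at 37 °C. L-glutamine (20.0 μmol), L-aspartic acid (2.0 μmol) and L-aspartic acid-¹⁴C (2×10⁶ dpm) were then added and incubated 30 min at 37 °C. Isolated L-asparagine-¹⁴C was counted by scintillation. Percent inhibition came from duplicates on three separate days with fresh inhibitor solutions.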

P388 = assay: Antitumor activity against mouse P388 cells […] in mouse assessed as increase in life span; format: functional
Method in brief: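 In vivo screen run by the National Cancer Institute Drug Research and Development Program in CDF₁ mice bearing P-388 lymphocytic leukemia, an asparaginase-resistant line. The read-out was increase in life span.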

[3] = biological target: T1, Asparagine synthetase [glutamine-hydrolyzing] (Mus musculus); assay: Inhibition of asparagine synthetase in mouse L5178Y/AR cells at 1 mM; format: cell-based
[4] = biological target: T3, Asparagine synthetase [glutamine-hydrolyzing] (Homo sapiens) (UniProt P08243); assay: Inhibition of asparagine synthetase in human KB cells at 1 mM; format: cell-based
T3 sequence (whole entry): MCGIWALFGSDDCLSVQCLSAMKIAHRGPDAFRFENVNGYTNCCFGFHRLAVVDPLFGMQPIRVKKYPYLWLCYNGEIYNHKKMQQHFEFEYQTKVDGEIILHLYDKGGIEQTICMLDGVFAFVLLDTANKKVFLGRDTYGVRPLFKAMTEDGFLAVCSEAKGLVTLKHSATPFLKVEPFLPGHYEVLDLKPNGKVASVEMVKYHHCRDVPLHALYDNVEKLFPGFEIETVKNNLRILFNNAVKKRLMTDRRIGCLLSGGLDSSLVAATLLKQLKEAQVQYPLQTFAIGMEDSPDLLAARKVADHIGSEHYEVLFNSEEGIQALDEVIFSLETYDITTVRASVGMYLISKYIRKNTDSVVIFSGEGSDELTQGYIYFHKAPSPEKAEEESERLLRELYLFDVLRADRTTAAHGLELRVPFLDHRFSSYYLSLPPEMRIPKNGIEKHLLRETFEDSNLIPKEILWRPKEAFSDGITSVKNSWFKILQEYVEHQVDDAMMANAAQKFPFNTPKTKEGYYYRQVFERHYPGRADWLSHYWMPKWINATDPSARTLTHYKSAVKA

[5] = biological target: T2, Asparagine synthetase [glutamine-hydrolyzing] (Rattus norvegicus); assay: Competitive inhibition of rat asparagine synthetase using L-aspartic acid as substrate incubated 15 mins prior to substrate addition measured after 30 mins by double reciprocal plot analysis
Method in brief: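 Partially purified rat Novikoff hepatoma ASase was preincubated with inhibitor in Tris at pH 8.0 for 15 min at 37 °C. L-glutamine was then added with L-aspartic acid varied at 0.25, 0.50, 1.0 and 2.0 mM final, plus ¹⁴C-aspartate (2×10⁶ dpm/tube, 206 mCi/mmol), and incubated 30 min at 37 °C. L-asparagine-¹⁴C was measured. Double-reciprocal plots were fitted by least-squares regression.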

[6] = biological target: T2, Asparagine synthetase [glutamine-hydrolyzing] (Rattus norvegicus); assay: Inhibition of asparagine synthetase isolated from rat bearing Novikoff hepatoma cells using [14C]-L-aspartic acid as substrate at 1 mM incubated 15 mins prior to substrate addition measured after 30 mins; method in brief: as §1

| SMILES | inhibition [1] | inhibition [2] [%] | other results |
| --- | --- | --- | --- |
| N[C@@H](CS(=O)(=O)NCc1ccc(S(=O)(=O)F)cc1)C(=O)O | inactive | 29.5 |  |
| N[C@@H](CS(N)(=O)=O)C(=O)O |  | 25.8 |  |
| CCOC(=O)/C=C/C(=O)NNS(=O)(=O)C[C@H](N)C(=O)O | inactive | 37.3 | Activity (P388): inactive |
| N[C@@H](CS(=O)(=O)NCCCl)C(=O)O |  | 0 | inhibition [3]: inactive |
| N[C@@H](CS(=O)(=O)NNC(=O)c1ccc(S(=O)(=O)F)cc1)C(=O)O | inactive | 43.1 |  |
| NC(CC(=O)NO)C(=O)O (racemic) |  |  | inhibition [4]: 36% |
| N[C@@H](CC(=O)NO)C(=O)O |  | 15.8 | inhibition [5]: inactive |
| N[C@@H](CS(=O)(=O)NO)C(=O)O | 81% | 96.5 | inhibition [6]: 77.6%; Activity (P388): inactive; inhibition [5]: Active; inhibition [3]: 23% |
